The source of these data is ChEMBL document CHEMBL1153869, “Preparation and antimicrobial behaviour of quaternary ammonium thiol derivatives able to be grafted on metal surfaces” (2009).

Experiment [1] deals with Aspergillus niger. Briefly: Antifungal activity against Aspergillus niger ATCC 6275 after 7 days. The class given is functional. The conditions noted are these: ATCC 6275, 168 h. An outline of the steps:
(§1)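 From fungal MIC plates after 7 days of incubation, the three sub-dose wells showing no growth were streaked onto Sabouraud dextrose agar. MLC was the lowest concentration leaving no viable fungi after subculture on drug-free medium. Three independent experiments were run.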

For experiment [2], the system named is Aspergillus niger. Briefly: Antifungal activity against Aspergillus niger ATCC 6275 after 72 hrs by serial dilution method. As to conditions: ATCC 6275, 72 h.
For experiment [3], the system named is Candida albicans. Briefly: Antifungal activity against Candida albicans ATCC 10231 after 7 days. It counts as functional. As to conditions: ATCC 10231, 168 h. An outline of the steps: as §1
The test system of experiment [4] is Pseudomonas aeruginosa. Briefly: Antibacterial activity against Pseudomonas aeruginosa ATCC 9027 after 5 days. The class given is functional. As to conditions: ATCC 9027, 120 h. An outline of the steps: (§2)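 From bacterial MIC plates after 5 days of incubation, the three sub-dose wells showing no growth were streaked onto trypticase soy agar. MLC was the lowest concentration leaving no viable bacteria after subculture on antibiotic-free medium. Three independent experiments were run.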

Experiment [5] concerns Pseudomonas aeruginosa. Briefly: Antibacterial activity against Pseudomonas aeruginosa ATCC 9027 after 24 hrs by serial dilution method. The class given is functional. The conditions noted are these: ATCC 9027, 24 h. An outline of the steps: (§3)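 Bacteria were grown overnight on a TSA slant, transferred into M9GY (pH 7.0) and incubated overnight at 30 °C. Third-generation, exponential-phase cells were adjusted to OD660 0.05 (about 5.10⁶–5.10⁷ cfu/mL). Initial solutions in methanol/water 1:1 were serially diluted automatically in microtitre plates. MIC was the lowest concentration with no turbidity after 24 h at 30 °C. Three independent experiments were run.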

In experiment [6] the test system is Staphylococcus aureus. Briefly: Antibacterial activity against Staphylococcus aureus ATCC 6538 after 24 hrs by serial dilution method. The class given is functional. The conditions noted are these: ATCC 6538, 24 h. The method in brief:
as §3

Experiment [7] has as its system Candida albicans. Kind of experiment: Antifungal activity against Candida albicans ATCC 10231 after 72 hrs by serial dilution method. As to conditions: ATCC 10231, 72 h.
Experiment [8] concerns Staphylococcus aureus. Briefly: Antibacterial activity against Staphylococcus aureus ATCC 6538 after 5 days. It counts as functional. The conditions noted are these: ATCC 6538, 120 h. The method in brief:
as §2

With `CCCCCCCCCC[N+](C)(C)CCCNC(=O)CCCCCCCCCCS`, the MLC was above 60.7 µM in experiment [1], above 677 µM in experiment [3], 250 µM in experiment [4] and 32.5 µM in experiment [8]. Besides, the MIC in experiment [2] was 44.1 µM; in experiment [5], 171 µM; in experiment [6], 17.5 µM; in experiment [7] it was above 677 µM.
As for `CCCCCCCCCCCC[N+](C)(C)CCCCCCCCCCCS`, the MLC in experiment [1] was above 92.2 µM; in experiment [3] it was above 63.4 µM; in experiment [4] it was 326 µM; in experiment [8], 73.3 µM. Besides, the MIC in experiment [2] was 67.2 µM; in experiment [5], 326 µM; in experiment [6] it was 34.7 µM; in experiment [7], 39.5 µM.
For `CCCCCCCCCC[N+](C)(C)CCCCCCCCCCCS`, the MLC in experiment [1] was 48 µM; in experiment [3], above 61.3 µM; in experiment [4], 309 µM; in experiment [8], 48 µM. The MIC turned out to be 31.6 µM in experiment [2], 309 µM in experiment [5], 11.6 µM in experiment [6] and 31.6 µM in experiment [7].
On to `CCCCCCCCCCCC[N+](C)(C)CCCNC(=O)CCCCCCCCCCS`, for which the MLC in experiment [1] was above 61.7 µM; in experiment [3], above 688 µM; in experiment [4], 184 µM; in experiment [8] it was 38.2 µM. Besides, the MIC is 47 µM in experiment [2], 184 µM in experiment [5], 18.7 µM in experiment [6] and above 688 µM in experiment [7].
For `CCCCCCCCCCCCCC[N+](C)(C)CCCNC(=O)CCCCCCCCCCS`, the MLC in experiment [1] is above 74.2 µM; in experiment [3], above 742 µM; in experiment [4] it was 599 µM; in experiment [8], 188 µM. Besides, the MIC is 56.3 µM in experiment [2], 442 µM in experiment [5], 188 µM in experiment [6] and above 742 µM in experiment [7].
In the case of `C[N+](C)(CCCCCCCCCCCS)Cc1ccccc1`, the MLC in experiment [1] was 682 µM; in experiment [3], above 896 µM; in experiment [4] it was above 1530 µM; in experiment [8], 682 µM. Further, the MIC in experiment [2] amounted to 351 µM; in experiment [5], 1060 µM; in experiment [6], 682 µM; in experiment [7], 472 µM.
With `CCCCCCCCCCCCCC[N+](C)(C)Cc1ccccc1` [MIRISTALKONIUM CHLORIDE], the MIC in experiment [2] came out at 4.74 µM; in experiment [5], 93 µM; in experiment [6], 3.2 µM; in experiment [7], 8.36 µM.
For `C[N+](C)(CCCNC(=O)CCCCCCCCCCS)Cc1ccccc1`, the MLC is above 946 µM in experiment [1], above 1060 µM in experiment [3], above 1060 µM in experiment [4] and 946 µM in experiment [8]. Further, the MIC in experiment [2] was 773 µM; in experiment [5], 980 µM; in experiment [6], 592 µM; in experiment [7] it was above 1060 µM.
Take `C[N+](C)(C)CCCNC(=O)CCCCCCCCCCS`: the MLC in experiment [1] is above 395 µM; in experiment [3] it was above 1070 µM; in experiment [4], above 864 µM; in experiment [8], above 395 µM. In addition, the MIC in experiment [2] is 105 µM; in experiment [5], 595 µM; in experiment [6] it was 105 µM; in experiment [7], above 1070 µM.
For `CCCCCCCCCCCCCC[N+](C)(C)CCCCCCCCCCCS`, the MLC was above 124 µM in experiment [1], above 1520 µM in experiment [3], above 1520 µM in experiment [4] and above 1520 µM in experiment [8]. Also, the MIC in experiment [2] amounted to 90 µM; in experiment [5] it was 1120 µM; in experiment [6] it was 1310 µM; in experiment [7] it was 1520 µM.
`C[N+](C)(C)CCCCCCCCCCCS`: the MLC in experiment [1] is above 131 µM; in experiment [3] it was above 1900 µM; in experiment [4] it was above 1120 µM; in experiment [8], 56.6 µM. Further, the MIC is 56.6 µM in experiment [2], 557 µM in experiment [5], 56.6 µM in experiment [6] and 1120 µM in experiment [7].
